By Ki is commonly meant the dissociation constant of the complex between target and ligand, obtained from inhibition or displacement. High values mean a looser hold on the target, low ones a stronger hold on the target.

Consider 7 compounds from ChEMBL document CHEMBL1123293, “Potent vasopressin antagonists lacking the proline residue at position 7” (J Med Chem, 1986).

In assay [1] the test system is Rattus norvegicus. The experiment in a line: Dose required to decrease urine osmolality in rats from the hydropenic levels (~1500 mOsm/kg of H20) 300 mOsm/kg H20. It is filed as functional. In outline: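 Male rats were deprived of food and water overnight to give a stable hydropenic state (urine osmolality ~1500 mOsm/kg H₂O). Rats were kept in metabolism cages, four per cage, and given vehicle or one of four doses. Urine volume and osmolality were measured. ED (µg/kg) to lower Uosm to 300 mOsm/kg H₂O was averaged from one to three dose-response curves per peptide.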

Assay [2] concerns the target Vasopressin V2 receptor (Sus scrofa) (UniProt P32307). The experiment in a line: Affinity for vasopressin V2-receptor of porcine renal medullary membrane. It is filed as tissue-based. As to conditions: Renal medulla. The method, boiled down: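 Porcine renal medullary membrane preparation; displacement of [³H]LVP binding. K_bind calculated from the IC50 by the competitive-inhibition relation Kb = IC50/(1 + L/K_D), with K_D taken as the dissociation constant of [³H]LVP.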

The target in assay [3] is Vasopressin V2 receptor (Sus scrofa, UniProt P32307). The experiment in a line: Inhibition of LVP stimulated adenylate cyclase activity in pig kidney medullary membrane. Type of assay: functional, cell membranes. In outline: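 LVP-stimulated adenylate cyclase in pig kidney medullary membranes. The inhibition constant K_i was derived from the competitive-inhibition equation. Values are the mean of triplicate determinations.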
Chain of Vasopressin V2 receptor (P32307 whole entry): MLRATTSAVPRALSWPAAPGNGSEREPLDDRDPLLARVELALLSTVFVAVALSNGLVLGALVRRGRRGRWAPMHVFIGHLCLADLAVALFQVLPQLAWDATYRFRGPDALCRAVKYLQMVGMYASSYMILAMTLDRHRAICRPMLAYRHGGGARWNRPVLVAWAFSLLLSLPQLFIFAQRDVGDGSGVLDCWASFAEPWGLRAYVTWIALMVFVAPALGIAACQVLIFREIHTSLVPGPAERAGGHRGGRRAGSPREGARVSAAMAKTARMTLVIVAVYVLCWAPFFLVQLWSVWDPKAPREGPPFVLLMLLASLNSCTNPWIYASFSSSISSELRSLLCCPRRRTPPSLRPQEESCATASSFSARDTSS

Chain of Vasopressin V2 receptor (Sus scrofa) (P32307 whole entry): as above

Regarding `CCOc1ccc(C[C@H]2NC(=O)CC3(CCCCC3)SSC[C@@H](C(=O)N3CCC[C@H]3C(=O)N[C@@H](CCCN=C(N)N)C(N)=O)NC(=O)[C@H](CC(N)=O)NC(=O)[C@H](C(C)C)NC(=O)[C@H](Cc3ccccc3)NC2=O)cc1`, the ED300 in assay [1] was found to be 9 µg/kg.

Regarding `CCOc1ccc(C[C@H]2NC(=O)CC3(CCCCC3)SSC[C@@H](C(=O)N3CCC[C@H]3C(=O)N[C@@H](CCCN=C(N)N)C(=O)NCC(N)=O)NC(=O)[C@H](CC(N)=O)NC(=O)[C@H](C(C)C)NC(=O)[C@H](Cc3ccccc3)NC2=O)cc1`, in assay [1], the ED300 stood at 11 µg/kg.

For `CCOc1ccc(C[C@@H]2NC(=O)CC3(CCCCC3)SSC[C@H](C(=O)N3CCC[C@H]3C(=O)N[C@@H](CCCN=C(N)N)C(N)=O)NC(=O)[C@@H](CC(N)=O)NC(=O)[C@H](C(C)C)NC(=O)[C@@H](Cc3ccccc3)NC2=O)cc1`, the K bind in assay [2] was 12 nM.

In assay [2], `CCOc1ccc(C[C@@H]2NC(=O)CC3(CCCCC3)SSC[C@H](C(=O)N[C@@H](CCCCN)C(N)=O)NC(=O)[C@@H](CCN)NC(=O)[C@H](C(C)C)NC(=O)[C@@H](Cc3ccccc3)NC2=O)cc1` returned a K bind of 26 nM.

In assay [3], `CCOc1ccc(C[C@H]2NC(=O)CC3(CCCCC3)SSC[C@@H](C(=O)N[C@@H](CCCNC(=N)N)C(N)=O)NC(=O)[C@H](CCN)NC(=O)[C@H](C(C)C)NC(=O)[C@H](Cc3ccccc3)NC2=O)cc1` yielded an inhibitory constant (Ki) of 2.5 nM.

As to `CCOc1ccc(C[C@@H]2NC(=O)CC3(CCCCC3)SSC[C@H](C(=O)N[C@H](CCCN=C(N)N)C(N)=O)NC(=O)[C@@H](CCN)NC(=O)[C@H](C(C)C)NC(=O)[C@@H](Cc3ccccc3)NC2=O)cc1`, in assay [2], the K bind stood at 4.4 nM.

For `CCOc1ccc(C[C@@H]2NC(=O)CC3(CCCCC3)SSC[C@H](C(=O)N3CCC[C@H]3C(=O)N[C@@H](CCCN=C(N)N)C(=O)NCC(N)=O)NC(=O)[C@@H](CC(N)=O)NC(=O)[C@H](C(C)C)NC(=O)[C@@H](Cc3ccccc3)NC2=O)cc1`, the K bind in assay [2] was 12 nM.
